# TROY NFkB inh = inhibitors of TROY-driven NF-kB signaling, primary screen, Q293 LMP1-TROYcd cells, NF-kB luciferase, uHTS. Q293 LMP1-TROYcd NF-kB luciferase reporter, 4 h. inhibition, % at 10 µM. 360,000 tested, 0.98% active;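 active = compounds whose plate-normalised and pattern-corrected inhibition of the luciferase reporter signal at the single screening dose is 50% or more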
# CaV13 FRET inh = Primary screen for inhibitors of IQ motif and Ca2+-dependent inactivation inhibitor domain binding in CACNA1D, Förster resonance energy transfer in living cells, …; HEK cells, CFP/YFP FRET ICDI-IQ, plate reader, 10 min; percent FRET-ratio fall versus neutral wells; inhibition, % at 12.3 µM; 340,000 tested, 0.098% active; AID 743397;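 active = mean replicate inhibition of at least 30% and at least 1% of replicates passing that level; inconclusive = only one of the two criteria is met; inactive = neither criterion is met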
# XiGFP reactiv = activators of inactive X chromosome reactivation, primary screen, imaging, XiGFP fibroblasts, GFP high-content imaging, set 2 | 360,000 tested, 0.055% active | activation, % at 7.58 µM | XiGFP mouse fibroblasts, % GFP-positive cells imaging, 3 d; cells co-treated with 5-aza-dC sensitizer; scaled so ellipticine positive control = 100%;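 active = mean normalized replicate activation at least 10% and every replicate at or above 10%; inconclusive = only one of the two criteria met; inactive = mean below 10% and not all replicates reach 10%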
#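 Assay system: SV40-immortalized XiGFP fibroblast cells, line 68-5-11; buffer or medium: DMEM plus 5-aza-dC sensitizer; compound: one concentration, pinned; timing: compounds 3 days, fix/stain 15 min at room temperature; benchmarks: positive control ellipticine, 6 µM final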
# TWEAK-Fn14 inh = inhibitors of TWEAK-Fn14 signaling, primary screen, luciferase reporter cells, uHTS; TWEAK-stimulated Fn14 reporter cells, luciferase luminescence, 8 h; inhibition, % at 10 µM; 360,000 tested, 2% active; AID 1159606, 2016; in the data active = inhibition above about 50%
# LGR2 inh = inhibitors of bursicon-induced LGR2 CRE-luciferase signal, primary screen, cell-based, HEK293, CRE-luciferase reporter, bursicon stimulation; bursicon-stimulated, 4 h; inhibition, % at 9.99 µM; 380,000 tested, 0.35% active; AID 720647, 2013;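 active = drop in luminescence signal, shown as inhibition above about 50% in the replicate tests, limit read from the data, passing the limit was not always enough; inconclusive = probably only some replicates passing the limit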;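 note: agonist challenge used bursicon conditioned medium at about half maximal strength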
# Hits are given with their value; . = inactive; ? = inconclusive; / = no result given. The list is not random: actives were taken first. Their share in the collection is about 2%.
SMILES,TROY NFkB inh,CaV13 FRET inh,XiGFP reactiv,TWEAK-Fn14 inh,LGR2 inh
O=C(C[C@@H]1C[C@H]2c3cc(NC(=O)Cc4ccncc4)ccc3O[C@H]2[C@@H](CO)O1)NCc1ccc2c(c1)OCO2,/,/,.,/,.
CCC(=O)N1CC2(C1)CN(C(C)=O)[C@@H](CO)c1[nH]c3cc(OC)ccc3c12,/,/,.,/,.
OC[C@H]1O[C@@H](c2nc3ccc(-c4nc(-c5ccc(Br)cc5)no4)cc3[nH]2)C[C@@H]1O,.,.,.,63,.
CC(=O)Nc1cccc(Oc2ccc3c(c2)C(=O)N(CCC(=O)O)C3=O)c1,/,/,/,88,/
COc1ccc(Oc2c(C=O)c3ccccc3n2C)cc1,.,/,/,.,/
CCN1C(=O)N(CC)c2cccc3cccc1c23,.,.,.,92,.
CCOc1ccc2nc(NC(=O)c3ccc(S(=O)(=O)N4CCOCC4)cc3)sc2c1,.,.,/,.,/
COc1ccccc1-c1ccc([C@H]2[C@@H](C#N)N(C(=O)C3CCOCC3)[C@H]2CO)cc1,/,/,.,/,.
COc1cccc(/C=N/Nc2ncnc3scc(-c4ccccc4)c23)c1O,.,.,.,63.5,.
CO[C@@H]1CN(C)C(=O)c2cc(NS(C)(=O)=O)ccc2OC[C@@H](C)N(C(=O)NC(C)C)C[C@H]1C,/,/,.,/,.
C[C@H](CO)N1C[C@H](C)[C@H](CN(C)S(=O)(=O)c2ccc(Cl)cc2)OCCCC[C@H](C)Oc2ccc(NS(C)(=O)=O)cc2C1=O,/,/,.,/,.
Cc1ccc(S(=O)(=O)N(CCCO)CC(O)CON=C2c3ccccc3-c3ccccc32)cc1 (configuration not stated),.,.,.,56,/
Clc1ccc(-n2ncc3c(N4CCCC4)ncnc32)cc1,80.4,.,/,99.8,72.5
COc1cccc(NC(=O)N2C[C@@H](O)COC[C@@H]3O[C@@H](CC(=O)NC4Cc5ccccc5C4)CC[C@H]32)c1,/,/,.,/,.
CCC(=O)Nc1ccc2c(c1)OC[C@@H](C)N(C(=O)c1cccnc1)C[C@H](C)[C@@H](OC)CN(C)C2=O,/,/,.,/,.
Cc1ccc(CNc2ccc3c(c2)nc(C)n3C)cc1,.,.,.,.,.
O=C(/C=C/c1ccccc1Br)c1ccc2c(c1)OCO2,.,.,.,.,.
Cc1ccccc1-c1ccc([C@@H]2[C@@H](CO)N3C(=O)CN(C(=O)c4cccnc4)C[C@@H]23)cc1,/,/,.,/,/
O=C(N=C1c2ccccc2CN1c1cccc(Cl)c1)c1cccnc1,.,.,.,.,.
CCC(=O)Nc1ccc2c(c1)OC[C@H](C)N(CCc1ccccc1)C[C@H](C)[C@H](OC)CN(C)C2=O,/,/,.,/,.
CCN1C/C(=C\c2cccc([N+](=O)[O-])c2)C(=O)/C(=C/c2cccc([N+](=O)[O-])c2)C1,.,.,.,93,.
O=Cc1ccc(-c2cccs2)s1,.,.,.,.,?
COc1ccc(N=C2S/C(=C\c3ccc(OC(C)C(=O)O)c(OC)c3)C(=O)N2CCc2c[nH]c3ccccc23)cc1 (configuration not stated),54.3,.,.,.,.
Cc1nc(N2[C@@H](C#N)[C@@H](c3ccccc3)[C@@H]2CO)sc1C,/,/,.,/,.
C[C@H](CO)N1C[C@H](C)[C@@H](CN(C)C(=O)Nc2cccc(F)c2)OCc2ccccc2-c2c(n(C)c3ccccc23)C1=O,/,/,.,/,.
SMILES,TROY NFkB inh,CaV13 FRET inh,XiGFP reactiv,TWEAK-Fn14 inh,LGR2 inh
COc1ccc(CC(=O)Nc2cccc(S(=O)(=O)N3CCCCCC3)c2)cc1OC,.,.,.,53.2,.
O=C(/C=C/c1ccccc1)c1ccc2c(c1)OCO2,.,.,.,.,.
c1ccc2c(c1)Nc1ccncc1S2,.,.,.,55,/
CCC(=O)Nc1ccc(NC(=O)c2ccccn2)cn1,.,.,/,.,/
Clc1cncc(Cl)c1N/N=C/c1ccncc1,63,.,.,59,.
CCCCCc1ccc(OCCCC[n+]2cccc(C)c2)c(CCCCC)c1,59,.,.,70,?
O=C(Nc1cccn(Cc2c(Cl)cccc2Cl)c1=O)c1ccc(Cl)cc1Cl,.,.,/,64,/
O=C(COc1cccc(Cl)c1)Nc1nc(-c2ccc(S(=O)(=O)N3CCOCC3)cc2)cs1,.,.,/,56.5,/
Cc1ccc2[nH]c(C(=O)NN=C3CCCCC3)c(-c3ccccc3)c2c1,.,.,.,51,.
